High-throughput results: PubChem BioAssay, several laboratories
A selection: hits, their analogues and other compounds. The true share with any hit is near 2.2%.
NR2E3 ag-1: inhibitors of NR2E3-RetCOR corepressor binding, primary screen, NR2E3 agonist project, biochemical, TR-FRET, GST-NR2E3, biotin-RetCOR; 1536-well; Photoreceptor-specific nuclear receptor (Homo sapiens), Q9Y5X4; inhibition of corepressor binding, % at 4.78 µM; actives 0.12% (n = 320,000);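 active means percent inhibition above the cutoff of mean plus 3 SD of all tested compounds, set per screening campaign, cut at about 20% in these data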;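 further: 0% = DMSO wells and 100% = biotin wells as full block of FRET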
Target sequence (Q9Y5X4 whole entry, looked up): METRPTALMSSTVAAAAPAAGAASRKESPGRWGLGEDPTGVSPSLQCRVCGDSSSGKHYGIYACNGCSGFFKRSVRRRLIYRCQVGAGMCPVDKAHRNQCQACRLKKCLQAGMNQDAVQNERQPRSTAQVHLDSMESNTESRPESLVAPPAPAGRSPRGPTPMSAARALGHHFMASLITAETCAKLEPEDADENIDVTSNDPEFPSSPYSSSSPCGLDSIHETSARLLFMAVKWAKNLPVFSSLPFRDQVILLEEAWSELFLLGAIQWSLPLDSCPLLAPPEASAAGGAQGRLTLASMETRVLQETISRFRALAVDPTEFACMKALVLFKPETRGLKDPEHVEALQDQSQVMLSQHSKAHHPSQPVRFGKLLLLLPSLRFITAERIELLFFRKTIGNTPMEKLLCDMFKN
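System: GST-NR2E3 and biotin-RetCOR proteins; probe or stimulus: 7 nM biotin-RetCOR; doses: compound at 4.8 µM, single dose; schedule: Compound–protein incubation for 5 h at 4 °C; detection: time-resolved FRET; read-out: percent inhibition; controls: biotin wells as high control, 0.6% DMSO wells as low control; format: 1536-well plates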
NR2E3 ag-2: NR2E3 agonists in two-hybrid cells, primary screen, cell-based, luminescence, CHO-S, Gal4-NCOR/VP16-NR2E3 | luciferase | Photoreceptor-specific nuclear receptor (Homo sapiens), Q9Y5X4 | actives 0.35% (n = 360,000) | inhibition of corepressor binding, % at 3.98 µM;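 active means inhibition above the mean of all tested compounds plus 3 SD, cut at about 70% in these data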;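 further: 0% = DMSO with NR2E3 transfected cells and 100% = cells lacking NR2E3 construct; higher means lower luciferase signal from less NR2E3 corepressor binding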
GalR3 antag: GalR3 antagonists in HEK293 cells, primary screen, cell-based, fluorescence readout | HEK293 GalR3-CNG cAMP membrane potential fluorescence; galR3 body fused to GalR1 C-terminus | actives 0.44% (n = 360,000) | inhibition, % at 3 µM | Galanin receptor type 3 (Homo sapiens), O60755 | AID 651719, 2012;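 active means inhibition above the screen-wide average plus 3 SD, cut at about 13% in these data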;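 further: forskolin and galanin both at EC90 stimulate the cells; cAMP rise reported by CNG channel membrane potential dye signal; 0% = forskolin plus galanin with DMSO and 100% = forskolin alone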
Target sequence (O60755 1-299 limits assumed): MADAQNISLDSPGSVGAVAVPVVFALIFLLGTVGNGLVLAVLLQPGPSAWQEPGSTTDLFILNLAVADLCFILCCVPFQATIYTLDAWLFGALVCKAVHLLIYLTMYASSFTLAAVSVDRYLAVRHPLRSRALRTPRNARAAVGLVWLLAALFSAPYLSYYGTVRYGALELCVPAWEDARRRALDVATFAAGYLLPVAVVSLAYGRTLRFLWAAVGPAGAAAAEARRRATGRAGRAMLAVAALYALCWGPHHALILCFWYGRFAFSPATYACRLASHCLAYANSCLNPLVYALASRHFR
HIV Env fusion: inhibitors of HIV-1 Env-driven cell-cell fusion, primary screen, HeLa-JRFL effector, CEM21 target cells, luciferase; inhibition, % at 12.3 µM; actives 1.1% (n = 360,000); AID 651610, 2012;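 active means mean replicate inhibition score of at least 50 and every replicate individually at or above 50; inconclusive means only one of the two criteria met; inactive means mean below 50 and not all replicates reaching 50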;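 further: 0% = plate neutral controls and 100% = maraviroc near 300 nM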
V-ATPase pH: regulators of yeast V-ATPase proton pumping, primary screen, pHLuorin cytosolic pH fluorescence. S. cerevisiae. response, % at 10 µM. actives 0.37% (n = 350,000). AID 504577, 2011; in the data active means response mostly above about 7.3%, no sharp cut-off; inactive means mostly below about 5.4%; further: actives read high
GAA850 FXN act: FXN promoter activators, primary screen, cell-based, luciferase luminescence, HEK293 lucGAA850; actives 0.56% (n = 360,000); activation, % at 6 µM; AID 540364, 2011; HEK293 lucGAA850 FXN promoter luciferase reporter, 24 h; percent of 10 µM SAHA response;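 active means activation above the average of all compounds screened plus 3 SD, cutoff fixed separately per campaign, cut at about 7.5% in these data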;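 further: 0% = DMSO wells and 100% = 10 µM SAHA wells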
GAA30 FXN cntr: GAA30 FXN promoter activators, confirmation, counter-screen for GAA850 frataxin promoter activator project, cell-based, luminescence, HEK293, lucGAA30, triplicate | actives 66% (n = 1,900) | shares compounds with GAA850 FXN act | AID 588350, 2011 | activation, % at 6 µM | HEK293 lucGAA30 FXN promoter luciferase, 24 h; DMSO = 0%, 5 µM ipriflavone = 100%;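 active means mean activation above the mean of solvent-only control wells plus 3 SD, cut at about 22% in these data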;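 further: counterscreen of GAA850 promoter hits where activity marks nonselective or luminescence artifacts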
GAA850 confirm: FXN GAA850 promoter activators in reporter cells, confirmation, cell-based, luminescence, HEK293 lucGAA850, triplicate. shares compounds with GAA850 FXN act. HEK293 lucGAA850 FXN promoter luciferase reporter, 24 h; 100% = activation by SAHA. activation, % at 6 µM. actives 86% (n = 1,900);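 active means mean activation above a set limit taken from the primary screen, cut at about 8% in these data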;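 further: 0% = DMSO wells and 100% = 10 µM SAHA wells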
* hit, by the source's call; u = inconclusive; x = no result shown; [ ] = another dose, or the depositor's remark.

SMILES	NR2E3 ag-1	NR2E3 ag-2	GalR3 antag	HIV Env fusion	V-ATPase pH	GAA850 FXN act	GAA30 FXN cntr	GAA850 confirm
COCC(=O)Nc1ccc2c(c1)C(=O)N(C)[C@H]1CC[C@@H](CC(=O)OC)O[C@@H]1CO2	x	x	x	-31[16.7 µM]	x	x	x	x
O=C(N/N=C/c1ccccn1)c1cc(C2CC2)[nH]n1	3	-39	-3	-31	-1	7.6*	106*	38*
COc1cc(/C=N/NC(=O)CN(CCc2ccccc2)S(=O)(=O)c2ccc(NC(C)=O)cc2)cc(OC)c1OC	-3	7	4	-74	-2	3	x	x
O=C(Nc1ccccc1-c1ccccc1)c1cnccn1	-2	-27	-1	x	-2	9.0*	41*	22*
COc1ccc(/C=N/Nc2nccnc2Cl)c(OC)c1	-7	-72	-5	1	0	6	x	x
CCC(=O)N1C[C@@H](C)[C@H](OC)CN(C)C(=O)c2cc(NC(=O)Nc3cccc(F)c3)ccc2OC[C@H]1C	x	x	x	-7[16.7 µM]	x	x	x	x
O=C(C[C@@H]1CC[C@H](NC(=O)c2cnccn2)[C@H](CO)O1)NCc1ccccc1F	x	x	x	-16[16.7 µM]	x	x	x	x
Cc1cc2ncc(-c3cccc(Cl)c3)cn2n1	-2	-24	-3	-39	-3	2	x	x
O=C(/C=C/Sc1ccccc1)c1ccc(Cl)cc1	2	-104	-11	x	-2	12*	86*	58*
CCN(CC)S(=O)(=O)c1ccc(OC)nc1	0	-21	-4	-38	-5	11*	20	6
CC[C@@]1(C(=O)OC)N[C@H](CN(C)C(=O)Nc2ccc(F)cc2)[C@@H]2C(=O)N(Cc3ccccc3)C(=O)[C@@H]21	x	-12	-4	94*	0	9.6*	38*	18*
COc1ccc2c(c1)oc(=O)c1cc(OC)ccc12	13	-85	3	x	0	7.9*	122*	44*
C[C@H]1CN([C@@H](C)CO)C(=O)c2cc(C#CC3CCCCC3)cnc2O[C@H]1CN(C)Cc1cccnc1	x	x	x	-7[16.7 µM]	x	x	x	x
CCN(CC)S(=O)(=O)c1cc(NC(=O)Cn2ncc(Cl)c(Cl)c2=O)ccc1C	3	16	-8	-76	1	12*	11	15*
COc1cc(OC)nc(Nc2nc(C(N)COCc3ccccc3)cs2)n1 (stereo not given)	x	36	-4	97*	x	7.6*	23*	14*
COc1ccc(-c2nnc(SCC(=O)N3CCOCC3)o2)cc1	1	-42	0	x	-2	7.7*	101*	30*
N#CCCN1CCN(C(=S)c2ccc(-c3ccc(Cl)c(Cl)c3)o2)CC1	-2	-34	0	x	0	8.7*	72*	30*
CC1(C)CC(=O)C2=C(C1)NC(=O)CC2	x	-1	-6	-4	x	x	x	x
O=c1c(O)c(-c2ccccc2)oc2ccccc12	x	-23	-7	x	-3	8.7*	55*	18*
C[C@H](CO)N1C[C@H](C)[C@H](CN(C)C(=O)Cc2ccccn2)Oc2ncc(C#C[C@@H](C)O)cc2C1=O	x	x	x	-5[16.7 µM]	x	x	x	x
COc1ccc(C2CC(=O)N(C)c3ccccc3S2)cc1OC (stereo not given)	1	-8	-2	-2	4	8.4*	122*	45*
O=C(Nc1ccccc1O)c1ccc(NC(=O)C2CC2)cc1	0	-84	-3	-44	-1	11*	128*	64*
Nc1nc(N)nc(-c2cc([N+](=O)[O-])ccc2O)n1	0	33	-1	-3	1	17*	69*	51*
CCc1sc(C(=O)Nc2ccc3c(c2)OCCO3)cc1Br	0	-147	-1	-325	5	8.0*	111*	41*
CC(=NNC(=S)N(Cc1ccccn1)Cc1ccccn1)c1cnccn1	x	-24	-6	18	1	12*	-116	-33
SMILES	NR2E3 ag-1	NR2E3 ag-2	GalR3 antag	HIV Env fusion	V-ATPase pH	GAA850 FXN act	GAA30 FXN cntr	GAA850 confirm
O=C(O)c1ccc(N/N=C/c2cc3ccccc3nc2Cl)cc1	-3	-144	-1	-34	6	11*	120*	47*
O=C(Nc1ccc(N2CCN(C(=O)c3ccccc3)CC2)cc1)c1ccc2c(c1)OCCO2	2	-17	-1	x	-3	-1	x	x
CCc1nc2ccc(C(=O)NCCN3CCNC3=O)cn2c1N(C)Cc1ccc(OC)cc1	x	-13	-6	45	x	14*	22*	6
CC(C)CC#Cc1ccc2c(c1)O[C@H](CN(C)S(C)(=O)=O)[C@@H](C)CN([C@@H](C)CO)S2(=O)=O	x	x	x	-14[16.7 µM]	x	x	x	x
COc1ccc(C2CC(C(F)(F)F)n3ncc(C(=O)NCC4CCCO4)c3N2)cc1OC (stereo not given)	-1	-18	1	x	-2	8.2*	9	11*
O=C(O)C[C@@H]1C[C@H]2c3cc(NC(=O)C4CCC4)ccc3O[C@H]2[C@H](CO)O1	x	x	x	6[16.7 µM]	x	x	x	x
COc1cccc(NC(=O)c2sc3nc4n(c(=O)c3c2C)CCC4)c1	1	-50	1	-42	-4	4	x	x
O=S(=O)(CC(CN1CCCCC1)N1CCCCC1)c1ccccc1 (stereo not given)	4	-3	0	17	1	8.4*	76*	30*
O=C(C[C@H]1C=C[C@@H](NC(=O)c2ccccn2)[C@H](CO)O1)NCc1cccc(F)c1	x	x	x	-5[16.7 µM]	x	x	x	x
